The text below walks through data of ChEMBL document CHEMBL1125745, “Unsaturated and carbocyclic nucleoside analogues: synthesis, antitumor, and antiviral activity” (J Med Chem, 1991).

As usually defined, the IC50 is the concentration at which inhibition is half-maximal. Broadly, the EC50 is the concentration that produces a half-maximal response.

The species named for assay [1] is Homo sapiens. Description: Cytotoxicity was evaluated against C116 human solid tumor at 1000 ug/disk. It is filed as functional. The method, boiled down:
(§1)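 Disk zone assay: analogue dilutions on 6.5 mm paper disks were placed on dishes with a 0.8% agar bottom layer and a 0.44% soft-agar top layer of tumor cells (≤1 × 10^5/plate) in Fishers-CMRL-1066 with 12% horse serum. Plates were incubated 6-10 days and the inhibition zone was measured by microscope; 200 zone units = 6 mm.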

Assay [2] relates to MC-38. Description: Cytotoxicity was evaluated against C38 solid tumor of mouse at 1000 ug/disk. The class given is functional. The method in brief: as §1
For assay [3], the species on record is Mus musculus. Description: Cytotoxicity was evaluated against low malignancy line at 1000 ug/disk. It is filed as functional. The method in brief:
as §1

Assay [4] relates to L1210. Description: Compound was evaluated for inhibition of macromolecular synthesis in murine leukemia L1210 cells at 4 hour against DNA. The arrangement: scale not given: the % may be the effect or the level left. The class given is functional, Mus musculus.
The subject of assay [5] is L1210. Description: Compound was evaluated for inhibition of macromolecular synthesis in murine leukemia L1210 cells at 4 hour against Protein. Set-up: scale not given: the % may be the effect or the level left. It is filed as functional, Mus musculus.
Assay [6] deals with L1210. Description: Compound was evaluated for inhibition of macromolecular synthesis in murine leukemia L1210 cells at 4 hour against RNA. The arrangement: scale not given: the % may be the effect or the level left. It is filed as functional, Mus musculus.
Assay [7] has as its system L1210. Description: Cytotoxicity was evaluated against L1210 leukemia cell line at 1000 ug/disk. The class given is functional, Mus musculus. The method in brief: as §1
Assay [8] relates to L1210. Description: Inhibitory activity against murine leukemia L1210 cells. The class given is functional, cell-based. Particulars: Mus musculus.
Assay [9] is filed under the species Homo sapiens. The experiment in a line: Cytotoxicity was evaluated against C116 human solid tumor at 1.5 ug/disk. The class given is functional. The method in brief: as §1
The test system of assay [10] is MC-38. The experiment in a line: Cytotoxicity was evaluated against C38 solid tumor of mouse at 1.5 ug/disk. It is filed as functional. The method, boiled down:
as §1

Assay [11] is described as follows: Cytotoxicity was evaluated against CO9 solid tumor of mouse at 1.5 ug/disk. The class given is functional. The method in brief:
as §1

Assay [12] is filed under the species Homo sapiens. Description: Cytotoxicity was evaluated against H125 human solid tumor at 1.5 ug/disk. The class given is functional. The method in brief:
as §1

Assay [13] in a line: Cytotoxicity was evaluated against low malignancy line at 1.5 ug/disk. It is filed as functional. The method, boiled down: as §1
The species named for assay [14] is Homo sapiens. The experiment in a line: Cytotoxicity was evaluated against PO1 human solid tumor at 1.5 ug/disk. It is filed as functional. The method in brief:
as §1

In assay [15] the test system is PO3. The experiment in a line: Cytotoxicity was evaluated against PO3 cell line at 1.5 ug/disk. It is filed as functional, Mus musculus. The method, boiled down: as §1
The species named for assay [16] is Mus musculus. The experiment in a line: Concentration that reduces Friend murine leukemia virus titer by 50%. The class given is functional, organism-based. The method in brief:
(§2)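 SC-1 cells (1 × 10^4/well) were pretreated with polybrene, infected 2 h at 37 °C with F-MuLV or R-MuLV in EMEM-5 with 8 µg/mL polybrene, washed, and refed with analogue for 72 h. They were then UV-irradiated and overlaid with XC cells (2 × 10^5) for 48 h, fixed and stained with crystal violet. Multinucleated cells were counted and EC50 was taken by linear regression versus untreated cultures.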

The species entered for assay [17] is Mus musculus. Description: Inhibition of incorporation of labeled precursor into macromolecules of noninfected SC-1 cells with the compound at a concentration 300 uM determined against leucine. It is filed as functional. The method in brief:
(§3)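 SC-1 cells seeded in 24-well trays at 1 × 10^4 cells/mL, incubated overnight at 37 °C, then exposed to analogue for 72 h at 37 °C. Labeled thymidine (2.5 µCi), [3H-5,6]uridine or [3H-4,5]leucine was added. After 4 h, cells were washed with cold PBS, lysed in 1% SDS/0.01 M EDTA/0.01 M Tris pH 7.7, and lysates were dried on GF/B filters. Result given as % of untreated incorporation.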

For assay [18], the species on record is Mus musculus. Description: Inhibition of incorporation of labeled precursor into macromolecules of noninfected SC-1 cells with the compound at a concentration 300 uM determined against thymidine. It is filed as functional. The method, boiled down: as §3
The species named for assay [19] is Mus musculus. The experiment in a line: Inhibition of incorporation of labeled precursor into macromolecules of noninfected SC-1 cells with the compound at a concentration 300 uM determined against uridine. It is filed as functional. The method in brief:
as §3

Assay [20] is filed under the species Mus musculus. The experiment in a line: Inhibition of incorporation of labeled precursor into macromolecules of noninfected SC-1 cells with the compound at a concentration 100 uM determined against leucine. It is filed as functional. The method in brief:
(§4)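 Noninfected SC-1 cells were incubated with analogue as in the cytotoxicity setup, and [3H]thymidine, [3H]uridine or [3H]leucine was added. After 4 h, wells were washed with ice-cold PBS and cells were lysed in 1% SDS, 0.01 M EDTA, 0.01 M Tris pH 7.7. Lysates were dried on glass-fiber filters, and label is expressed as percent of incorporation in untreated cells.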

The species entered for assay [21] is Mus musculus. Description: Inhibition of incorporation of labeled precursor into macromolecules of noninfected SC-1 cells with the compound at a concentration 100 uM determined against thymidine. It is filed as functional. The method in brief:
as §4

For assay [22], the species on record is Mus musculus. Description: Inhibition of incorporation of labeled precursor into macromolecules of noninfected SC-1 cells with the compound at a concentration 100 uM determined against uridine. The class given is functional. The method in brief: as §4
The species named for assay [23] is Mus musculus. Description: Cytotoxicity was evaluated and represented as IC50. The class given is functional. The method in brief: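 SC-1 cells (1 × 10^4 cells/mL) were seeded, incubated overnight at 37 °C, refed with EMEM-10 and given diluted analogue in triplicate for 72 h at 37 °C. Cells were trypsinized and counted in a Coulter counter. The mean of three wells gave percent of control count, and IC50 was calculated by linear regression.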

The species entered for assay [24] is Mus musculus. The experiment in a line: Concentration that reduces Rauscher murine leukemia virus titer by 50%. The class given is functional, organism-based. The method, boiled down:
as §2

Assay [25] in a line: Selectivity index is the ratio of IC50 to EC50 of F-MuLV. The class given is functional.
The nature of assay [26]: Selectivity index which is the ratio of IC50 to EC50 of R-MuLV. The class given is functional.
For assay [27], the species on record is Homo sapiens. Description: Cytotoxicity was evaluated against C116 human solid tumor at 250 ug/disk. It is filed as functional. The method, boiled down: as §1
A short description of assay [28]: Cytotoxicity was evaluated against low malignancy line at 250 ug/disk. The class given is functional. The method in brief:
as §1

Assay [29] has as its system L1210. The experiment in a line: Compound was evaluated for inhibition of macromolecular synthesis in murine leukemia L1210 cells at 1 hour against DNA. Set-up: scale not given: the % may be the effect or the level left. The class given is functional, Mus musculus.
Assay [30] deals with L1210. Description: Compound was evaluated for inhibition of macromolecular synthesis in murine leukemia L1210 cells at 1 hour against Protein. It is filed as functional, Mus musculus. The arrangement: scale not given: the % may be the effect or the level left.
Assay [31] deals with L1210. The experiment in a line: Compound was evaluated for inhibition of macromolecular synthesis in murine leukemia L1210 cells at 1 hour against RNA. It is filed as functional, Mus musculus. Set-up: scale not given: the % may be the effect or the level left.
In assay [32] the test system is L1210. Description: Cytotoxicity was evaluated against L1210 leukemia cell line at 250 ug/disk. The class given is functional, Mus musculus. The method in brief:
as §1

For assay [33], the species on record is Homo sapiens. The experiment in a line: Cytotoxicity was evaluated against PO1 human solid tumor at 250 ug/disk. The class given is functional. The method in brief:
as §1

Assay [34] deals with PO3. The experiment in a line: Cytotoxicity was evaluated against PO3 cell line at 250 ug/disk. The class given is functional, Mus musculus. The method in brief:
as §1

In assay [35] the test system is MC-38. Description: Cytotoxicity was evaluated against C38 solid tumor of mouse at 500 ug/disk. The class given is functional. The arrangement: unit not given beside the values. The method in brief: as §1
In assay [36] the test system is L1210. The experiment in a line: Compound were evaluated for inhibition of macromolecular synthesis in murine leukemia L1210 cells at 1 hour against DNA. The class given is functional, Mus musculus. The arrangement: scale not given: the % may be the effect or the level left.
Assay [37] relates to L1210. Description: Compound were evaluated for inhibition of macromolecular synthesis in murine leukemia L1210 cells at 1 hour against Protein. It is filed as functional, Mus musculus. The arrangement: scale not given: the % may be the effect or the level left.
In assay [38] the test system is L1210. Description: Compound were evaluated for inhibition of macromolecular synthesis in murine leukemia L1210 cells at 1 hour against RNA. The class given is functional, Mus musculus. The arrangement: scale not given: the % may be the effect or the level left.
Assay [39] relates to L1210. Description: Compound were evaluated for inhibition of macromolecular synthesis in murine leukemia L1210 cells at 4 hour against Protein. The class given is functional, Mus musculus. The arrangement: scale not given: the % may be the effect or the level left.
Assay [40] has as its system L1210. Description: Compound were evaluated for inhibition of macromolecular synthesis in murine leukemia L1210 cells at 4 hour against RNA. Set-up: scale not given: the % may be the effect or the level left. The class given is functional, Mus musculus.
For assay [41], the system named is L1210. Description: Compound were evaluated for inhibition of macromolecular synthesis in murine leukemia L1210 cells at 4 hour against DNA. The arrangement: scale not given: the % may be the effect or the level left. It is filed as functional, Mus musculus.
Assay [42] relates to L1210. The experiment in a line: Cytotoxicity was evaluated against L1210 leukemia cell line at 500 ug/disk. The class given is functional, Mus musculus. The method, boiled down: as §1
A short description of assay [43]: Cytotoxicity was evaluated against low malignancy line at 500 ug/disk. It is filed as functional. The method, boiled down:
as §1

As to `Cc1cn(C2C=CCO2)c(=O)[nH]c1=O` (centres undefined), the Cytotoxicity stood at 260 in the assay filed under Homo sapiens [1], 430 with MC-38 [2], 500 in the assay listed under Mus musculus [3] and 410 in the assay with L1210 [7]. The Control is reported as 10% in the assay with L1210 [4], 90% with L1210 [5] and 50% with L1210 [6]. In the assay with L1210 [8], the IC50 was determined as 50 µM.

For the compound `Nc1ncnc2c1ncn2[C@@H]1C=C(CO)[C@@H](O)[C@H]1O` [NEOPLANOCIN A], the Cytotoxicity is 340 in the assay listed under Homo sapiens [9]; 0 in the assay on MC-38 [10]; 40 in assay [11]; 400 in the assay listed under Homo sapiens [12]; 100 in assay [13]; 0 in the assay filed under Homo sapiens [14]. The Cytotoxicity with PO3 [15] is listed as 80.

For `Nc1ncnc2c1ncn2CC#CCO`, the EC50 in the assay filed under Mus musculus [16] amounted to 245 µM; in the assay filed under Mus musculus [24] it was 156 µM. In addition, the Precursor inhibition is recorded as 75% in the assay filed under Mus musculus [17]; 36% in the assay listed under Mus musculus [18]; 66% in the assay filed under Mus musculus [19]; 88% in the assay listed under Mus musculus [20]; 60% in the assay listed under Mus musculus [21]; 67% in the assay filed under Mus musculus [22]. Also, the figures for the half-inhibitory concentration (IC50) in the assay on L1210 [8] and in the assay filed under Mus musculus [23] were 490 µM and 407 µM, respectively. In addition, the SI in assay [25] stood at 1.7; in assay [26] it was 2.6.

On to `Nc1ccn(C2C=CCO2)c(=O)n1` (centres undefined), for which the Cytotoxicity in the assay filed under Homo sapiens [27] came to 450; in assay [28] it was 400; in the assay on L1210 [32], 500; in the assay filed under Homo sapiens [33], 600; with PO3 [34], 500. Moreover, the Control with L1210 [29] came out at 85%; with L1210 [30], 100%; with L1210 [31], 100%; with L1210 [4] it was 55%; in the assay with L1210 [5], 50%; with L1210 [6], 85%. For the same compound, inhibition in the assay on L1210 [8] was half-maximal at 28 µM (IC50).

In the case of `Nc1ncnc2c1ncn2C/C=C\CCl`, the Cytotoxicity in the assay with MC-38 [35] worked out at 280; in the assay with L1210 [42] it was 220; in [43], 200. The Control with L1210 [36] is recorded as 80%; in the assay with L1210 [37] it was 99%; with L1210 [38] it was 98%; in the assay on L1210 [39] it was 60%; in the assay on L1210 [40], 73%; in the assay on L1210 [41], 68%. In the assay with L1210 [8], this compound gave an IC50 of 22 µM.
